{"source": "paper PMC11913021", "about": "(Journal of Medicinal Chemistry, 2024)", "key": {"F789A mutant PLD1": {"molecular_target": "T1, F789A mutant PLD1 (Homo sapiens, UniProt Q13393, F827A)", "T1 sequence (Q13393 1-1036 isoform Q13393-2 F789A)": "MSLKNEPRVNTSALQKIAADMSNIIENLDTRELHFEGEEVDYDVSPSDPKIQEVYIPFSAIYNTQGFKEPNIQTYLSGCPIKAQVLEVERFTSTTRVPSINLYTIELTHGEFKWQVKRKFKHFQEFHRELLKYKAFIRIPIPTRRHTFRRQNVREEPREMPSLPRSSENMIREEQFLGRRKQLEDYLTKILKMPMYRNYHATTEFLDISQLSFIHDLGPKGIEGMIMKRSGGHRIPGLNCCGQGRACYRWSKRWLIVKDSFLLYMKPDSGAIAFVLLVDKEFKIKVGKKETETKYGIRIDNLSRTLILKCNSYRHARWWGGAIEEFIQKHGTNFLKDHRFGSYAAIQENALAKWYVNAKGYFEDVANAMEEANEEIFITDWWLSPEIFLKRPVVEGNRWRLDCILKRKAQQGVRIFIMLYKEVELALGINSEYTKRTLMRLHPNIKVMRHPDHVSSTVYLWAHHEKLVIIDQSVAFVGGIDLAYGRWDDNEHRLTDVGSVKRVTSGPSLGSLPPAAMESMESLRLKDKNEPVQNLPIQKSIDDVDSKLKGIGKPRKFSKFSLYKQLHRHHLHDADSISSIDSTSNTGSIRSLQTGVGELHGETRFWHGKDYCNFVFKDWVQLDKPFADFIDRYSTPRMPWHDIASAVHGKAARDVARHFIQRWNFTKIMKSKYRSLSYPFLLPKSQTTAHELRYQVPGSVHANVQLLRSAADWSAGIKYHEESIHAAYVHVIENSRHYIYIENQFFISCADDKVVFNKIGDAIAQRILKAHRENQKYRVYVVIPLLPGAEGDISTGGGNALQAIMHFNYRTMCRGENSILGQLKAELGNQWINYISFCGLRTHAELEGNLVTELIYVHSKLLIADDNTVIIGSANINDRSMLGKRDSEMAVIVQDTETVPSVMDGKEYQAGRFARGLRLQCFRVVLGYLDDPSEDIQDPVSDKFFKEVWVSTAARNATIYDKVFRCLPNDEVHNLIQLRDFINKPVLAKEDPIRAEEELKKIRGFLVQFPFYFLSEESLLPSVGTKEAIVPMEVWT", "experiment": "PLD activity assay in F789A mutant PLD1-transfected cells", "assay_type": "cell-based"}, "PLD": {"test_system": "PLD", "experiment": "PLD activity inhibition in A549 cells", "assay_type": "cell-based", "conditions": "read-out: IC50 for PLD inhibition"}, "A549 cells [1]": {"test_system": "A549 cells", "experiment": "Cell apoptosis assay", "assay_type": "cell-based", "conditions": "flow cytometry and caspase-3 activity assay", "outline": "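Apoptosis detected by Annexin V-FITC staining and flow cytometry. For caspase-3, cells were grown to about 40% density and given test compound, or the inhibitor Ac-DEVD-CHO, at 10 μM for 48 h. After a PBS wash, 1 μM NucView 488 caspase-3 substrate was added for 30 min at RT, then 1 μM Hoechst 33342. Both fluorescences were read on a plate reader.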"}, "KRAS": {"test_system": "KRAS", "experiment": "RAS activation assay in KRAS-transfected cells", "assay_type": "cell-based", "outline": "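Cells treated with test compound for 24 h and lysed with protease inhibitor, then spun at 13,000 rpm for 10 min at 4 °C. Lysate (800 μg) was incubated overnight at 4 °C with GST-Raf1-RBD beads and washed three times. Bound RAS-GTP was eluted in SDS buffer, heated at 100 °C for 5 min, and immunoblotted for RAS.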"}, "A549 cells [2]": {"test_system": "A549 cells", "experiment": "In vitro phagocytosis assay", "assay_type": "cell-based, human", "conditions": "A549 cocultured with PMA-activated THP-1", "outline": "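A549 cells treated with test compound for 48 h in RPMI with 10% FBS, then labelled with 1 μM CFSE. THP-1 cells were differentiated with PMA for 36 h, and 5 × 10^5 were co-incubated with equal CFSE-labelled cells in serum-free RPMI for 2 h. After Fc block and PerCP-Cy5.5 anti-CD11b staining (20 min, 4 °C), CFSE+CD11b+ cells were counted by flow cytometry in at least three independent experiments.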"}, "[3]": {"experiment": "Body weight of normal C57BL/6 mice without cancer cells", "assay_type": "in vivo, mouse", "conditions": "oral, C57BL/6 without cancer cells, vs untreated"}}, "note": "pIC50: −log10 of the molar value. Values joined by “and” are separate entries in the source; they are usually repeats but may differ in a detail not shown here. Equal entries are not always repeated.", "data": [{"substance": "N-(3,5-Bis(trifluoromethyl)phenyl)-3-(1H-indol-3-yl)propanamide [3r]", "values": [{"measurement": "PLD activity", "setting": "F789A mutant PLD1", "result": "did not significantly inhibit"}, {"measurement": "pIC50", "setting": "PLD", "result": "5.71 and 5.70"}, {"measurement": "apoptosis of A549 cells", "setting": "A549 cells [1]", "result": "induced"}, {"measurement": "KRAS activation", "setting": "KRAS", "result": "inhibited"}, {"measurement": "CD11b^+CFSE^+ macrophages (phagocytosis)", "setting": "A549 cells [2]", "result": "significantly increased"}, {"measurement": "weight of the normal mice", "setting": "[3]", "result": "no effect"}]}]}
